In ChEMBL document CHEMBL5678815 (Clin Cancer Res, 2017):
Calls of active or inactive are those of the source. The calls are words filed in the database; no cut-off is given here.

Legend:
[1] = target: Serine/threonine-protein kinase B-raf (Homo sapiens) (UniProt P15056); assay: Inhibition of human BRAF assessed as remaining activity at 1 uM by ATP-competition binding assay relative to control
Summary of the method: (§1)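 KINOMEscan ATP-site-dependent competition binding panel of 395 human kinases, with compound tested at 1 μM. Binding is reported as remaining signal relative to control.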

[2] = test system: Mast/stem cell growth factor receptor Kit (Homo sapiens), P10721 [V559D]; assay: Inhibition of human KIT V559D mutant assessed as remaining activity at 1 uM by ATP-competition binding assay relative to control
Summary of the method: (§2)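 Single-point profiling at 1μM in an ATP-site-dependent competition binding assay across a panel of 395 human kinases, including mutant forms. The read-out is kinase binding signal in the presence of test agent, expressed as inhibition relative to the control signal. This screen assessed noncovalent binding interactions.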

Splenocyte = assay: In vivo inhibition of BCR signaling in female […] mouse assessed as change in CD86 expression at 25 mg/kg, po administered and measured after stimulation with anti-IgM for 18 h by flow cytometry analysis; format: functional, organism-based
Summary of the method: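 Female C57BL/6 mice (5/group) received vehicle or 25 mg/kg drug by oral gavage at time zero, with spleens taken at time points from 3 to 24 h. Splenocytes were stimulated ex vivo with goat anti-mouse IgM at 10μg/mL for 18 h at 37°C in 5% CO2, then Fc-blocked and stained for CD19 plus CD69, CD86 or phospho-S6(S235/236), with 7-AAD to exclude dead cells. Read-out was flow cytometry on >5,000 gated CD19+ cells, compared with vehicle.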

[3] = target: Receptor tyrosine-protein kinase erbB-4 (Homo sapiens) (UniProt Q15303); assay: Inhibition of human ERBB4 at <100 nM by ATP-Competition Binding Assay
[4] = test system: Hepatocyte growth factor receptor (Homo sapiens), P08581 [M1250T]; assay: Inhibition of human MET M1250T mutant assessed as remaining activity at 1 uM by ATP-competition binding assay relative to control; summary of the method: as §2
[5] = target: Casein kinase II subunit alpha (Homo sapiens) (UniProt P68400); assay: Inhibition of human CSNK2A1 assessed as remaining activity at 1 uM by ATP-competition binding assay relative to control; summary of the method: as §1
[6] = target: Mitogen-activated protein kinase kinase kinase 11 (Homo sapiens) (UniProt Q16584); assay: Inhibition of human MLK3 assessed as remaining activity at 1 uM by ATP-competition binding assay relative to control; summary of the method: as §2
[7] = target: Receptor tyrosine-protein kinase erbB-4 (Homo sapiens) (UniProt Q15303); assay: Inhibition of human ERBB4 assessed as remaining activity at 1 uM by ATP-competition binding assay relative to control; summary of the method: as §2
[8] = target: Serine/threonine-protein kinase N1 (Homo sapiens) (UniProt Q16512); assay: Inhibition of human PKN1 assessed as remaining activity at 1 uM by ATP-competition binding assay relative to control
Summary of the method: (§3)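 Single-concentration (1 μM) screen in an ATP-site-dependent competition binding assay (KINOMEscan, outsourced) covering 395 human kinases, mutants included. Non-covalent binding was read as the remaining signal relative to the control signal.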

[9] = target: Homeodomain-interacting protein kinase 1 (Homo sapiens) (UniProt Q86Z02); assay: Inhibition of human HIPK1 assessed as remaining activity at 1 uM by ATP-competition binding assay relative to control; summary of the method: as §2
[10] = target: Tyrosine-protein kinase JAK2 (Homo sapiens) (UniProt O60674); assay: Inhibition of human JAK2 JH1 domain assessed as remaining activity at 1 uM by ATP-competition binding assay relative to control
Summary of the method: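 Compound at 1μM was screened in an ATP-site-dependent competition binding assay (KINOMEscan) against a 395-kinase human panel. Signal was expressed relative to control.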

[11] = target: Cyclin-dependent kinase 15 (Homo sapiens) (UniProt Q96Q40); assay: Inhibition of human PFTAIRE2 assessed as remaining activity at 1 uM by ATP-competition binding assay relative to control; summary of the method: as §2
[12] = target: Mitogen-activated protein kinase kinase kinase 13 (Homo sapiens) (UniProt O43283); assay: Inhibition of human LZK assessed as remaining activity at 1 uM by ATP-competition binding assay relative to control; summary of the method: as §2
[13] = test system: Proto-oncogene tyrosine-protein kinase receptor Ret (Homo sapiens), P07949 [V804L]; assay: Inhibition of human RET V804L assessed as remaining activity at 1 uM by ATP-competition binding assay relative to control
Summary of the method: (§4)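 KINOMEscan ATP-site-dependent competition binding assay across a 395-kinase human panel including mutants; compound tested at 1μM; binding expressed relative to control signal.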

[14] = test system: Serine/threonine-protein kinase B-raf (Homo sapiens), P15056 [V600E]; assay: Inhibition of human BRAF V600E mutant assessed as remaining activity at 1 uM by ATP-competition binding assay relative to control; summary of the method: as §1
[15] = target: Homeodomain-interacting protein kinase 4 (Homo sapiens) (UniProt Q8NE63); assay: Inhibition of human HIPK4 assessed as remaining activity at 1 uM by ATP-competition binding assay relative to control; summary of the method: as §2
[16] = target: Serine/threonine-protein kinase pim-3 (Homo sapiens) (UniProt Q86V86); assay: Inhibition of human PIM3 assessed as remaining activity at 1 uM by ATP-competition binding assay relative to control; summary of the method: as §3
[17] = target: Serine/threonine-protein kinase 26 (Homo sapiens) (UniProt Q9P289); assay: Inhibition of human MST4 assessed as remaining activity at 1 uM by ATP-competition binding assay relative to control; summary of the method: as §2
[18] = target: Tyrosine-protein kinase Tec (Homo sapiens) (UniProt P42680); assay: Inhibition of human TEC assessed as remaining activity at 1 uM by ATP-competition binding assay relative to control; summary of the method: as §4
[19] = target: Tyrosine-protein kinase receptor Tie-1 (Homo sapiens) (UniProt P35590); assay: Inhibition of human TIE1 assessed as remaining activity at 1 uM by ATP-competition binding assay relative to control; summary of the method: as §3
[20] = test system: Fibroblast growth factor receptor 3 (Homo sapiens), P22607 [G697C]; assay: Inhibition of human FGFR3 G697C mutant assessed as remaining activity at 1 uM by ATP-competition binding assay relative to control; summary of the method: as §2
[21] = target: Calcium/calmodulin-dependent protein kinase kinase 2 (Homo sapiens) (UniProt Q96RR4); assay: Inhibition of human CAMKK2 assessed as remaining activity at 1 uM by ATP-competition binding assay relative to control; summary of the method: as §1
[22] = target: Ephrin type-B receptor 2 (Homo sapiens) (UniProt P29323); assay: Inhibition of human EPHB2 assessed as remaining activity at 1 uM by ATP-competition binding assay relative to control; summary of the method: as §2
[23] = target: Dual specificity protein kinase CLK2 (Homo sapiens) (UniProt P49760); assay: Inhibition of human CLK2 assessed as remaining activity at 1 uM by ATP-competition binding assay relative to control; summary of the method: as §1
[24] = target: Receptor-interacting serine/threonine-protein kinase 2 (Homo sapiens) (UniProt O43353); assay: Inhibition of human RIPK2 assessed as remaining activity at 1 uM by ATP-competition binding assay relative to control; summary of the method: as §3
[25] = target: Protein-tyrosine kinase 6 (Homo sapiens) (UniProt Q13882); assay: Inhibition of human BRK assessed as remaining activity at 1 uM by ATP-competition binding assay relative to control; summary of the method: as §1
Protein-tyrosine kinase 6 (Homo sapiens), sequence (Q13882 whole entry, looked up): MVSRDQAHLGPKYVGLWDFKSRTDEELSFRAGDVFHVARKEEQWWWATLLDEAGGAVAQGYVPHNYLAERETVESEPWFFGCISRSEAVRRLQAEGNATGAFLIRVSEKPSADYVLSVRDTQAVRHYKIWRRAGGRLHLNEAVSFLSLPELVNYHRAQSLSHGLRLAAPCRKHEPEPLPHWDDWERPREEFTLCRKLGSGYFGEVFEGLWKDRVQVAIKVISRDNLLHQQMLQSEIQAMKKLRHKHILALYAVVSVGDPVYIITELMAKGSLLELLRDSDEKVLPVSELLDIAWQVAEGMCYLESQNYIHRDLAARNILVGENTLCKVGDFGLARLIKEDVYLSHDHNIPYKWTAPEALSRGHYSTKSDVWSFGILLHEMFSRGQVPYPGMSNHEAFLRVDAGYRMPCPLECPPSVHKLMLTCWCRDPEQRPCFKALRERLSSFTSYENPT

Receptor tyrosine-protein kinase erbB-4 (Homo sapiens), sequence (Q15303 whole entry): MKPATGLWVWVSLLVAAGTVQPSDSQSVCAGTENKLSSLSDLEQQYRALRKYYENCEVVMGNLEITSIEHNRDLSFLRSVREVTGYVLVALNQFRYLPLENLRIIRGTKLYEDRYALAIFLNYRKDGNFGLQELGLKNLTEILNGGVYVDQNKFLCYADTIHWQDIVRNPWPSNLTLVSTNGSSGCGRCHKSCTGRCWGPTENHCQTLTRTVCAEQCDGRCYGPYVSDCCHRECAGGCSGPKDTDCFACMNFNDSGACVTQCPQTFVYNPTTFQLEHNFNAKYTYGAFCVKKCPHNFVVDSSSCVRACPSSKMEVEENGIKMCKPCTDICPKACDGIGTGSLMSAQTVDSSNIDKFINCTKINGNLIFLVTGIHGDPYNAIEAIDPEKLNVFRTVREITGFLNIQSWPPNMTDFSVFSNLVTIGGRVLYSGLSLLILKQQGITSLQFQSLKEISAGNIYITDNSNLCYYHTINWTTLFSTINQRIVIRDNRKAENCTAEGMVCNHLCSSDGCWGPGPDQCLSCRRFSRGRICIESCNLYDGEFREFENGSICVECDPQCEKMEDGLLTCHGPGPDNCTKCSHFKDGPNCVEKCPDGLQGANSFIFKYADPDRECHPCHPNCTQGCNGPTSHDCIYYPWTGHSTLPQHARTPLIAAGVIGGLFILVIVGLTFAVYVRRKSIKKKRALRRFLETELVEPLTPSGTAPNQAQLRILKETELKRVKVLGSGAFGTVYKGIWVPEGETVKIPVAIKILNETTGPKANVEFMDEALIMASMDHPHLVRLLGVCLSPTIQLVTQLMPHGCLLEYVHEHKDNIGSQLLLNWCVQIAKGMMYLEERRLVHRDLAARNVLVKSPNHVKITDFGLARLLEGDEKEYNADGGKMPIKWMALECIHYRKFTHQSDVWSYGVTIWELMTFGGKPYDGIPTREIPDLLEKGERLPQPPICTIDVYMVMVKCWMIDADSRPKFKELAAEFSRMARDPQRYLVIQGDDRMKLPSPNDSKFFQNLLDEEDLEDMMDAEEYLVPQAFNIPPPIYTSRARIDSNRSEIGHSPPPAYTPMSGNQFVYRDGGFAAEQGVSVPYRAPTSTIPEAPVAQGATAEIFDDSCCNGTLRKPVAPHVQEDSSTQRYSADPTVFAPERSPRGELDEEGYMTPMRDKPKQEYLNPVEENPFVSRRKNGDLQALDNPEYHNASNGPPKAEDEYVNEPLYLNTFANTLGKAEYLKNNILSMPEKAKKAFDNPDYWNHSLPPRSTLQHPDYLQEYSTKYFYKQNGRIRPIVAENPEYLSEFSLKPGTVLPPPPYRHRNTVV
Dual specificity protein kinase CLK2 (Homo sapiens), sequence (P49760 whole entry, looked up): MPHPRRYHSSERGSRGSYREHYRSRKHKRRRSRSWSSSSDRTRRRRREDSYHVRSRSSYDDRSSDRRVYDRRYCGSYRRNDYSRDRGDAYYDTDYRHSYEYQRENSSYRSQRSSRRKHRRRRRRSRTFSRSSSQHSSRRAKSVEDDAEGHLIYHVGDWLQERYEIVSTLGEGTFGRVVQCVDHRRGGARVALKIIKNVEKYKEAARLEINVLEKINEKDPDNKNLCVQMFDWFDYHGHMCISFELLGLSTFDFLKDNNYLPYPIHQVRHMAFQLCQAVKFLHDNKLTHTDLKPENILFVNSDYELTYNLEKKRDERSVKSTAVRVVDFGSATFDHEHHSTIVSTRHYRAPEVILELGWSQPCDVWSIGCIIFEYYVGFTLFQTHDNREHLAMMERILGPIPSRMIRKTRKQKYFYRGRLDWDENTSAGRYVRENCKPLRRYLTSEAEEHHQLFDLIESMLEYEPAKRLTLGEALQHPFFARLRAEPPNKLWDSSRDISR
Mitogen-activated protein kinase kinase kinase 11 (Homo sapiens), sequence (Q16584 whole entry, looked up): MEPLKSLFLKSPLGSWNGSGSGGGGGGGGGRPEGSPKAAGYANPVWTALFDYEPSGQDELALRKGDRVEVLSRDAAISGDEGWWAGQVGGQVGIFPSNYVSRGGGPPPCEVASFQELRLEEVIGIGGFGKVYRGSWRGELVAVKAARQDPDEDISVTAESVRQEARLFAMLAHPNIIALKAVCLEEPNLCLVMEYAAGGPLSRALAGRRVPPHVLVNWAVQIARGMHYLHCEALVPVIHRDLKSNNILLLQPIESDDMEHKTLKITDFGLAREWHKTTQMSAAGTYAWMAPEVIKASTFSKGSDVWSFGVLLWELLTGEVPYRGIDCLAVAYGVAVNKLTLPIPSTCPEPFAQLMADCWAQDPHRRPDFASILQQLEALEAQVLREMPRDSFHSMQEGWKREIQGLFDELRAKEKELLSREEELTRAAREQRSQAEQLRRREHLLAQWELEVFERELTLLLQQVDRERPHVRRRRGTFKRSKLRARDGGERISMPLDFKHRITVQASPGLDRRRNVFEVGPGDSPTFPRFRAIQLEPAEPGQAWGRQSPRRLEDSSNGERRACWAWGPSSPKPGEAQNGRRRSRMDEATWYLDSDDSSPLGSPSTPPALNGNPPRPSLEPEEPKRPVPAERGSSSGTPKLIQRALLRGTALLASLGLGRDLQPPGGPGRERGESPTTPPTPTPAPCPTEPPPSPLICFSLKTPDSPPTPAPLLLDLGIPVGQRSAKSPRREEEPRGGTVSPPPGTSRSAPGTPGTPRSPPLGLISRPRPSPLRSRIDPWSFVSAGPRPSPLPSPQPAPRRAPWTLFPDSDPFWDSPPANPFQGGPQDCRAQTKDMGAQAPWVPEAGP
Tyrosine-protein kinase JAK2 (Homo sapiens), sequence (O60674 whole entry, the tested form may be a part): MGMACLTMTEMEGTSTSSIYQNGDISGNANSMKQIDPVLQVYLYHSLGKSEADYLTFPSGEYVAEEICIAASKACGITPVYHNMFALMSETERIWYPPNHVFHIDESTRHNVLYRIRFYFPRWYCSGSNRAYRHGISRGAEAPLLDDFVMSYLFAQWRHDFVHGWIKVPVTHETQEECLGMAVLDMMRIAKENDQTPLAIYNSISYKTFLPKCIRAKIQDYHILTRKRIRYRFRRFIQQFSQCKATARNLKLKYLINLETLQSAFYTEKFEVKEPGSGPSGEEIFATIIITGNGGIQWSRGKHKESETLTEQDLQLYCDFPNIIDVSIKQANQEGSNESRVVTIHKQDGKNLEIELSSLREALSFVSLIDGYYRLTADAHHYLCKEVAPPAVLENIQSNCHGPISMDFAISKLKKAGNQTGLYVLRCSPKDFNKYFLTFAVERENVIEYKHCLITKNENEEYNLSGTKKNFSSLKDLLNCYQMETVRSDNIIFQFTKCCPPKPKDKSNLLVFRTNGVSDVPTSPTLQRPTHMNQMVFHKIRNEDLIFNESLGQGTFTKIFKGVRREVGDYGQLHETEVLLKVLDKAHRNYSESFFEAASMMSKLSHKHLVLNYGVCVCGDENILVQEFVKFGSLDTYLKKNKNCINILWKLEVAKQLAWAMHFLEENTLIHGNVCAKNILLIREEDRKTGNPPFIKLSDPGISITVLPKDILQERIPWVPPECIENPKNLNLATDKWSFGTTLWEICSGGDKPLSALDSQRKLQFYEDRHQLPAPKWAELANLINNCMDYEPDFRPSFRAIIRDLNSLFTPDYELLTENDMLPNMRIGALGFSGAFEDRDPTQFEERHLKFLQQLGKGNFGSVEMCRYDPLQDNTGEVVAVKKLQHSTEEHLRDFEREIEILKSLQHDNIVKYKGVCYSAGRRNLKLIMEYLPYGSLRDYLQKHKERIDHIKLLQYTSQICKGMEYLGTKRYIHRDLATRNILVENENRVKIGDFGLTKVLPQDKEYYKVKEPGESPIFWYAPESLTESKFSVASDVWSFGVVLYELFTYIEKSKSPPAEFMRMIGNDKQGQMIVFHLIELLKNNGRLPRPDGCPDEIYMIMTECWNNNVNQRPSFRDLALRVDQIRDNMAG
Serine/threonine-protein kinase B-raf (Homo sapiens), P15056 [V600E], sequence (P15056 whole entry V600E): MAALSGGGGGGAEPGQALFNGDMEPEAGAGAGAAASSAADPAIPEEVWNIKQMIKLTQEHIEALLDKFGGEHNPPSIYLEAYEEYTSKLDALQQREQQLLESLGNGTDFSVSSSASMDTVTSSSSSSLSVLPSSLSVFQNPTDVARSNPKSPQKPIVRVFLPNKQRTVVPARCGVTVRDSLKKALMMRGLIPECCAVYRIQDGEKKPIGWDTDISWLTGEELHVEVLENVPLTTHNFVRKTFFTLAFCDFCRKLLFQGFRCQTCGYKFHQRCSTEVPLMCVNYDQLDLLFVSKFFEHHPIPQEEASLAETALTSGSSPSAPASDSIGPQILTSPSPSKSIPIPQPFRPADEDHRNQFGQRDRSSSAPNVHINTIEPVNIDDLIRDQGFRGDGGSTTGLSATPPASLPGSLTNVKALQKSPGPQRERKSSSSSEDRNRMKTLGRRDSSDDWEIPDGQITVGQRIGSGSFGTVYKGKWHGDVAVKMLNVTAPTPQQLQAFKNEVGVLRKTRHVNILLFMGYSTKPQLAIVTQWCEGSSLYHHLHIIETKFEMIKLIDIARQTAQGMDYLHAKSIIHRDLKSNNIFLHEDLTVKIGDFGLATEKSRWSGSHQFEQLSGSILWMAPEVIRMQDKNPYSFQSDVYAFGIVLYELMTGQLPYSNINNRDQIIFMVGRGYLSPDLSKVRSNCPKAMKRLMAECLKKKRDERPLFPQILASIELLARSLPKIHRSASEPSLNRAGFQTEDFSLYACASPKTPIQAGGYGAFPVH
Serine/threonine-protein kinase B-raf (Homo sapiens), sequence (P15056 whole entry): as the sequence (P15056 whole entry V600E) above, with E600V counted along it

With `CC#CC(=O)N1CCC[C@H]1c1nc(-c2ccc(C(=O)Nc3ccccn3)cc2)c2c(N)nccn12` [ACALABRUTINIB] the Activity [1] was 64%, the Activity [2] was 53% and the Activity (Splenocyte) was “Active”. For the same compound, the inhibition [3] was “Active”, the Activity [4] was 90% and the Activity [5] was 54%. The Activity [6] was 94%, the Activity [7] was 4.3% and the Activity [8] was 94%. For the same compound, the Activity [9] was 90%, the Activity [10] was 81% and the Activity [11] was 76%. For the same compound, the Activity [12] was 83%, the Activity [13] was 93% and the Activity [14] was 44%. It also gave an Activity [15] of 88%, an Activity [16] of 84% and an Activity [17] of 91%. For the same compound, the Activity [18] was 6.4%, the Activity [19] was 89% and the Activity [20] was 77%. The Activity [21] was 93%, the Activity [22] was 69% and the Activity [23] was 94%. It also gave an Activity [24] of 60% and an Activity [25] of 79%.
